# pEC50: −log10 of the molar value. Entries after “also recorded” stand apart in the source; their conditions may differ.
# Legend:
# [1] = system: DENV-2; assay: Plaque reduction assay, pre- and post-infection treatment, DENV-2; assay type: cell-based, Dengue virus type 2; conditions: Dengue virus, DENV2, Vero, 192 h, read-out: EC50 pre-infection treatment DENV-2
# Method in brief: (§1)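 Vero monolayers (2.5 × 10^4 cells/well) received 100 PFU/well (DENV-2 New Guinea or HHV-2 VR-734-G). Pre-infection: virus/test compound mixture for 1 h at 37 °C, then PBS (pH 7.0) wash and CMC overlay. Post-infection: virus 1 h, wash, then compound in CMC. CMC was 2% for DENV-2 (8 days) and 0.75% for HHV-2 (72 h). Formaldehyde/crystal violet stain, plaques counted. EC50 by linear regression; mean of three experiments.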
# [2] = system: HHV-2; assay: Plaque reduction assay, pre- and post-infection treatment, HHV-2; assay type: cell-based, Human Herpesvirus type 2; conditions: Vero, 72 h, read-out: EC50 pre-infection treatment HHV-2
# Method in brief: as §1
# [3] = system: HHV-1 (CDC Atlanta strain); assay: Screening against HHV-1 by end-point titration technique; assay type: cell-based, Human Herpesvirus type 1; conditions: Vero cell line; 10 TCID50; 48 h
# Method in brief: (§2)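 Vero cells (2.0 × 10^4 cells/well) were grown to ≥80% monolayer. 10 TCID50 virus was mixed with test compound (6.25–50 μg/mL) in DMEM/2% FBS containing CMC: 1% for HHV-1, 0.5% for HHV-2. Mixture held 15 min at room temperature, then incubated at 37 °C: 48 h (HHV-1) or 72 h (HHV-2). Crystal violet/formaldehyde stain, plaques counted. Titer reduction factor: ≥1 × 10^3 relevant, 1 × 10^2 moderate. Two experiments in quadruplicate.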
# [4] = system: Vero cells; assay: MTT cytotoxicity on Vero cells; assay type: cell-based, Cercopithecus aethiops; conditions: read-out: IC50 (μM) 72 h, inhibitory concentration of cell proliferation
# [5] = system: HHV-2 (VR-734-G strain); assay: Screening against HHV-2 by end-point titration technique; assay type: cell-based, Human Herpesvirus type 2; conditions: Vero cell line; 10 TCID50; 72 h
# Method in brief: as §2
Compound,pEC50 [1],pEC50 [2],"Rf, reduction factor of the viral titer, HHV-1 [3]",IC50 [4],"Rf, reduction factor of the viral titer, HHV-2 [5]"
CC(C)c1cc2c(cc1O)[C@@]1(C)CCC[C@@](C)(CN3C(=O)c4ccccc4C3=O)[C@@H]1CC2 [Compound 8],< 4.54,< 4.54,,,
"CC(C)c1cc2c(cc1O)[C@@]1(C)CCC[C@@](C)(C=O)[C@@H]1CC2 [Compound 9, 18-oxoferruginol]",< 4.68,< 4.68,did not show activity; also recorded: did not show reduction of viral titer,,
dextran sulfate [DEX-S],,,,> 10 µM,
"Nc1nc2c(ncn2COCCO)c(=O)[nH]1 [ACV, acyclovir]",,,,,10^3

# Source: paper PMC7115619 (European Journal of Medicinal Chemistry, 2015)
